Structures are written as SMILES. The source made the active and inactive calls. Some results are limits rather than exact numbers.

The IC50 is the concentration at which inhibition is half-maximal. For orientation: EC50 means the concentration needed to bring the measured effect to its halfway point.

For test [1], the target named is Macrophage colony-stimulating factor 1 receptor (Homo sapiens) (UniProt P07333). In words: Binding affinity to wild-type human partial length autoinhibited CSF1R (Y538 to S939 residues) expressed in mammalian expression system assessed as remaining unbound target protein level at 1000 nM by Kinomescan method relative to control.
Test [2] addresses Serine/threonine-protein kinase MAK (Homo sapiens) (UniProt P20794). In words: Binding affinity to wild-type human partial length MAK (M1 to P314 residues) expressed in bacterial expression system assessed as remaining unbound target protein level at 1000 nM by Kinomescan method relative to control.
In test [3] the target is MAP kinase-activated protein kinase 5 (Homo sapiens) (UniProt Q8IW41). In words: Binding affinity to wild-type human partial length MAPKAPK5 (M1 to D322 residues) expressed in mammalian expression system assessed as remaining unbound target protein level at 1000 nM by Kinomescan method relative to control. Summed up: (§1)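 KINOMEscan binding panel of 468 kinases/mutants. Inhibitor was tested at a single concentration of 1 μM. Binding is reported as percent of control, defined relative to a DMSO control.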

The species entered for test [4] is Homo sapiens. Nature of the test: Induction of apoptosis in human MEC1 cells assessed as decrease in c-MYC level after 2 hrs by immunoblotting analysis. In kind it is functional, cell-based.
Test [5] concerns the target Serine/threonine-protein kinase 4 (Homo sapiens) (UniProt Q13043). In words: Binding affinity to wild-type human full length MST1 (M1 to F487 residues) expressed in bacterial expression system assessed as remaining unbound target protein level at 1000 nM by Kinomescan method relative to control. In a few lines: (§2)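 KINOMEscan competition binding profile across a panel of 468 kinases and mutants, with the inhibitor tested at a single concentration of 1 μM. Binding is reported as percent of control, meaning signal relative to a DMSO control.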

Test [6] deals with Receptor-interacting serine/threonine-protein kinase 1 (Homo sapiens) (UniProt Q13546). In words: Binding affinity to wild-type human partial length RIPK1 (M1 to K305 residues) expressed in bacterial expression system assessed as remaining unbound target protein level at 1000 nM by Kinomescan method relative to control.
In test [7] the target is Calcium/calmodulin-dependent protein kinase type 1G (Homo sapiens) (UniProt Q96NX5). Nature of the test: Binding affinity to wild-type human partial length CAMK1G (M1 to A342 residues) expressed in bacterial expression system assessed as remaining unbound target protein level at 1000 nM by Kinomescan method relative to control. Summed up: as §2
Test [8] deals with Ribosomal protein S6 kinase alpha-4 (Homo sapiens) (UniProt O75676). In words: Binding affinity to wild-type human partial length C-terminal RPS6KA4 kinase domain 2 (M375 to T705 residues) expressed in mammalian expression system assessed as remaining unbound target protein level at 1000 nM by Kinomescan method relative to control. In a few lines: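 Profiled in a KINOMEscan binding panel with the inhibitor at a single concentration of 1 μM. Binding to each kinase was read out as percent of control, relative to a DMSO control. Strong binders were defined as those with a percent control value below 1.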

For test [9], the target named is Serine/threonine-protein kinase Nek10 (Homo sapiens) (UniProt Q6ZWH5). In words: Binding affinity to wild-type human partial length NEK10 (L488 to R809 residues) expressed in mammalian expression system assessed as remaining unbound target protein level at 1000 nM by Kinomescan method relative to control.
The target of test [10] is Protein kinase C iota type (Homo sapiens) (UniProt P41743). Nature of the test: Binding affinity to wild-type human partial length PRKCI (H215 to V587 residues) expressed in mammalian expression system assessed as remaining unbound target protein level at 1000 nM by Kinomescan method relative to control.
In test [11] the target is Serine/threonine-protein kinase SBK1 (Homo sapiens) (UniProt Q52WX2). Nature of the test: Binding affinity to wild-type human partial length SBK1 (P23 to P348 residues) expressed in mammalian expression system assessed as remaining unbound target protein level at 1000 nM by Kinomescan method relative to control.
Test [12] concerns the target Calcium-dependent protein kinase 1 (Plasmodium falciparum) (UniProt P62344). In words: Binding affinity to wild-type Plasmodium falciparum full length CDPK1 (M1 to S524 residues) expressed in mammalian expression system assessed as remaining unbound target protein level at 1000 nM by Kinomescan method relative to control. Summed up: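 KINOMEscan competitive binding profile at 1 μM inhibitor. Remaining target binding reported as percent of DMSO control.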

Test [13] has as its target Cyclin-dependent kinase 11B (Homo sapiens, UniProt P21127). In words: Inhibition of recombinant GST-tagged inactive state of human CDK11.
In test [14] the target is Receptor tyrosine-protein kinase erbB-4 (Homo sapiens) (UniProt Q15303). In words: Binding affinity to wild-type human partial length ERBB4 (L690 to K994 residues) expressed in bacterial expression system assessed as remaining unbound target protein level at 1000 nM by Kinomescan method relative to control.
In test [15] the target is Tyrosine-protein kinase JAK1 (Homo sapiens) (UniProt P23458). Nature of the test: Binding affinity to wild-type human partial length JAK1 JH1 catalytic domain (V856 to K1154 residues) expressed in bacterial expression system assessed as remaining unbound target protein level at 1000 nM by Kinomescan method relative to control. Summed up:
as §1

The species named for test [16] is Homo sapiens. Nature of the test: Induction of apoptosis in human MEC1 cells assessed as decrease in BCL-2 level up to 3 uM after 2 hrs by immunoblotting analysis. In kind it is functional, cell-based. On the technique in general: In western blotting, separated proteins are transferred to a membrane and probed.
Test [17] addresses Casein kinase I isoform gamma-3 (Homo sapiens) (UniProt Q9Y6M4). In words: Binding affinity to wild-type human full length CSNK1G3 (M1 to K447 residues) expressed in bacterial expression system assessed as remaining unbound target protein level at 1000 nM by Kinomescan method relative to control. Summed up:
(§3)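 Single-point competition binding screen across a panel of 468 kinases and mutants, with the inhibitor at 1 μM. Binding is read out as percent of a DMSO control, and targets below 1 percent control were classed as strong binders.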

In test [18] the target is Cyclin-dependent kinase 9 (Homo sapiens, UniProt P50750). In words: Inhibition of CDK9 in human HL60 cells assessed as decrease in RNA polymerase 2 phosphorylation at Ser 2 residues in CTD domain after 2 hrs by immunoblotting analysis. It counts as cell-based.
The target in test [19] is Vascular endothelial growth factor receptor 3 (Homo sapiens) (UniProt P35916). In words: Binding affinity to wild-type human partial length FLT4 (E821 to E1196 residues) expressed in bacterial expression system assessed as remaining unbound target protein level at 1000 nM by Kinomescan method relative to control.
In test [20] the target is Receptor-type tyrosine-protein kinase FLT3 (Homo sapiens) (UniProt P36888). Nature of the test: Binding affinity to wild-type human partial length FLT3 (V592 to Y969 residues) expressed in bacterial expression system assessed as remaining unbound target protein level at 1000 nM by Kinomescan method relative to control.
Test [21] has as its target SNF-related serine/threonine-protein kinase (Homo sapiens) (UniProt Q9NRH2). Nature of the test: Binding affinity to wild-type human partial length SNRK (M1 to E339 residues) expressed in mammalian expression system assessed as remaining unbound target protein level at 1000 nM by Kinomescan method relative to control.
For test [22], the target named is Mitogen-activated protein kinase 3 (Homo sapiens) (UniProt P27361). In words: Binding affinity to wild-type human full length ERK1 (M1 to P379 residues) expressed in bacterial expression system assessed as remaining unbound target protein level at 1000 nM by Kinomescan method relative to control. Summed up:
as §3

Sequence of Cyclin-dependent kinase 9 (P50750 whole entry, the tested form may be a part): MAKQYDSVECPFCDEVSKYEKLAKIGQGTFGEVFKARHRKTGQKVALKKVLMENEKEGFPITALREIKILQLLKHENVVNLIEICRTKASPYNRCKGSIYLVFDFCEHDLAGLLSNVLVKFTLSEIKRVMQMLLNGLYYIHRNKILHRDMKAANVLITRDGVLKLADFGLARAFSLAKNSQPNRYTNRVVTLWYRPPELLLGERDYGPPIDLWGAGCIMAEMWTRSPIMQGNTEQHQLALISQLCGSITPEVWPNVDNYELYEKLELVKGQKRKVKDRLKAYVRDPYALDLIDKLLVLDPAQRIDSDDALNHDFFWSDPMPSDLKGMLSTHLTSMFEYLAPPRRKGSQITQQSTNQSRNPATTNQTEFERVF
Sequence of Serine/threonine-protein kinase Nek10 (Homo sapiens) (Q6ZWH5 whole entry, the tested form may be a part): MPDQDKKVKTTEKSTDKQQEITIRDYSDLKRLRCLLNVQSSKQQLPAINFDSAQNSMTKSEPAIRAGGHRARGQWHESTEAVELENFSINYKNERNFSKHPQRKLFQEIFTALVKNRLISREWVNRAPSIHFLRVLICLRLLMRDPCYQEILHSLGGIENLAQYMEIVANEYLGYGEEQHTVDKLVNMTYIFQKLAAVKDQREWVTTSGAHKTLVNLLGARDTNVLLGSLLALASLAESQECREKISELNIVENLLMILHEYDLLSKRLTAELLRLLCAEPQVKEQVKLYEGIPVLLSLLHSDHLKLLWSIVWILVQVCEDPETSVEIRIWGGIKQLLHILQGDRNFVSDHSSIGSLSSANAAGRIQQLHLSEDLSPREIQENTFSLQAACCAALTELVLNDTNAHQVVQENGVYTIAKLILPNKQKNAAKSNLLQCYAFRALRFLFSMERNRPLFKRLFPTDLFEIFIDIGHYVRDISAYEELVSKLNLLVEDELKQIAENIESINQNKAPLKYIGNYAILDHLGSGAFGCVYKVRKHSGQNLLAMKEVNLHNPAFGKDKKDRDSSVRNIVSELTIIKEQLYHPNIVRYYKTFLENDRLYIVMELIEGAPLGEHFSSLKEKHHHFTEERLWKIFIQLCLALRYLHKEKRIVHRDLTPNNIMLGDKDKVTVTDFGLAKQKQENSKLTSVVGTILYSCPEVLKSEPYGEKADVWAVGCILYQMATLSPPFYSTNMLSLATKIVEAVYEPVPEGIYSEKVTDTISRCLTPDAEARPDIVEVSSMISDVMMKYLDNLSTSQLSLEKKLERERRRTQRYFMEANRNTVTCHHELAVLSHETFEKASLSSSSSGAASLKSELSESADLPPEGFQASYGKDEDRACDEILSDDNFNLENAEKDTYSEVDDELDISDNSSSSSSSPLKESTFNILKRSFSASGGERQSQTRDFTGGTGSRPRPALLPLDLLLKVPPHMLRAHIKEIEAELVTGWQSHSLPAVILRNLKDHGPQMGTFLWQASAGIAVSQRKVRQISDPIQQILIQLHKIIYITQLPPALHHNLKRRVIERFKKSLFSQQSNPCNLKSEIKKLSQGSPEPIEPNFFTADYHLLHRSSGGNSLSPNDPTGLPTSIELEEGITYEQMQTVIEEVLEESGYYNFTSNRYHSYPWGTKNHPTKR
Sequence of Mitogen-activated protein kinase 3 (Homo sapiens) (P27361 whole entry, the tested form may be a part): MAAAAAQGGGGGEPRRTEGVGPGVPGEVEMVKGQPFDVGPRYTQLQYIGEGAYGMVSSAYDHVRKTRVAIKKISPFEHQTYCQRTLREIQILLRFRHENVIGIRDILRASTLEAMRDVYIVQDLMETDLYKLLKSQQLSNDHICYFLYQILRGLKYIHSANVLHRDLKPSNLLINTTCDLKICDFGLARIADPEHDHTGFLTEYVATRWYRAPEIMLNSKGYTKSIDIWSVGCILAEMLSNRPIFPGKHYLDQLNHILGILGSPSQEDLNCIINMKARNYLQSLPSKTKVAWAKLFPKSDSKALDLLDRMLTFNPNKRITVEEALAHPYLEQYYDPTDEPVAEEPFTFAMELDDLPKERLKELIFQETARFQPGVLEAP
Sequence of Receptor-type tyrosine-protein kinase FLT3 (Homo sapiens) (P36888 whole entry, the tested form may be a part): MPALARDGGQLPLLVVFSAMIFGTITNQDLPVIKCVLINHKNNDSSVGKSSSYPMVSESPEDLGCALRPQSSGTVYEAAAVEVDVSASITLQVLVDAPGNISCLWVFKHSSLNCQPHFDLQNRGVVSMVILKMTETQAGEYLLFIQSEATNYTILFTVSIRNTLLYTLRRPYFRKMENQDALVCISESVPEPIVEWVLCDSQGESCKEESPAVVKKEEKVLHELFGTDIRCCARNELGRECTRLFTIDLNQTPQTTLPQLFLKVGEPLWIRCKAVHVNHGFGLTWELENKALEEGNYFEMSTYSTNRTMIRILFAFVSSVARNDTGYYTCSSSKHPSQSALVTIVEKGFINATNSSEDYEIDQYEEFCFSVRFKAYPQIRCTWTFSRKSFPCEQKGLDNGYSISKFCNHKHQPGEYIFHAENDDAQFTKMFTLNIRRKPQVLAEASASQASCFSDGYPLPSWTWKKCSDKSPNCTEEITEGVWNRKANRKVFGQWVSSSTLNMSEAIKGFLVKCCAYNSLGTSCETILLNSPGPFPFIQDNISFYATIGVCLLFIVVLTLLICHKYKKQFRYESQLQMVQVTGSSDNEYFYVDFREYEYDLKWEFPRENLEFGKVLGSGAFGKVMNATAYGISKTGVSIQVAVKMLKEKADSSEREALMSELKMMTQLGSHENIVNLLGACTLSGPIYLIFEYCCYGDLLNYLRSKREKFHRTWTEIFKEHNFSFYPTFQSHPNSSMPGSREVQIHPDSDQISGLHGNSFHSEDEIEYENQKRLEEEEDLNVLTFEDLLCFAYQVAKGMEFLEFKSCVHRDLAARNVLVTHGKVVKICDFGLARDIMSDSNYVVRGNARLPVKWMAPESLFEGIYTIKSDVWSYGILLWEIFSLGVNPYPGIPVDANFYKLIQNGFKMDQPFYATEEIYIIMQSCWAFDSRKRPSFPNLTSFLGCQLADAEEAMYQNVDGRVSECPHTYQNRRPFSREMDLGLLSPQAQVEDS
Sequence of Calcium/calmodulin-dependent protein kinase type 1G (Homo sapiens) (Q96NX5 whole entry, the tested form may be a part): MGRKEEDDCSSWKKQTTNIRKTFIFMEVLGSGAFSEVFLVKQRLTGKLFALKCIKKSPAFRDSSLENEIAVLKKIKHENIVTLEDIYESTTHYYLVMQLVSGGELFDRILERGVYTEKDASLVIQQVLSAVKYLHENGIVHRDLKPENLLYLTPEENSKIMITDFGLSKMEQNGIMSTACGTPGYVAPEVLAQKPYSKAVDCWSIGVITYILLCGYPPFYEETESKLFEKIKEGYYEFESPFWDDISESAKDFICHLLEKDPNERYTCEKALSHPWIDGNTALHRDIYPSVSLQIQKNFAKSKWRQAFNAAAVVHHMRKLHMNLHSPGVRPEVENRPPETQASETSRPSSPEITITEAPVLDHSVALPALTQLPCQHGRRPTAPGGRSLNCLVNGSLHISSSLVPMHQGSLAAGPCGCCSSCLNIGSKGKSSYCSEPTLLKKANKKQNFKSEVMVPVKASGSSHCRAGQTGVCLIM
Sequence of Casein kinase I isoform gamma-3 (Homo sapiens) (Q9Y6M4 whole entry, looked up, the tested form may be a part, canonical isoform): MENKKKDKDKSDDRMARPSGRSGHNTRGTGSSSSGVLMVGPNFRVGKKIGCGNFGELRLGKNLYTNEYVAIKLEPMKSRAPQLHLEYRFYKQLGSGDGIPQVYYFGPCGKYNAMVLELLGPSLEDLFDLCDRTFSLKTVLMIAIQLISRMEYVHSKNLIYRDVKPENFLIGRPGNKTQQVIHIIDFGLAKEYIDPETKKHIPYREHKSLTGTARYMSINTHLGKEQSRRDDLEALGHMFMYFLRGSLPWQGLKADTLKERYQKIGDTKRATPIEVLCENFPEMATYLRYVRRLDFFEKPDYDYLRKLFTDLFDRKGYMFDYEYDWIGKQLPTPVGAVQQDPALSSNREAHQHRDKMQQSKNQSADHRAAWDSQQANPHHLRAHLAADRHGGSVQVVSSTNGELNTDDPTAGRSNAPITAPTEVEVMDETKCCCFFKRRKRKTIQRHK
Sequence of MAP kinase-activated protein kinase 5 (Homo sapiens) (Q8IW41 whole entry, the tested form may be a part): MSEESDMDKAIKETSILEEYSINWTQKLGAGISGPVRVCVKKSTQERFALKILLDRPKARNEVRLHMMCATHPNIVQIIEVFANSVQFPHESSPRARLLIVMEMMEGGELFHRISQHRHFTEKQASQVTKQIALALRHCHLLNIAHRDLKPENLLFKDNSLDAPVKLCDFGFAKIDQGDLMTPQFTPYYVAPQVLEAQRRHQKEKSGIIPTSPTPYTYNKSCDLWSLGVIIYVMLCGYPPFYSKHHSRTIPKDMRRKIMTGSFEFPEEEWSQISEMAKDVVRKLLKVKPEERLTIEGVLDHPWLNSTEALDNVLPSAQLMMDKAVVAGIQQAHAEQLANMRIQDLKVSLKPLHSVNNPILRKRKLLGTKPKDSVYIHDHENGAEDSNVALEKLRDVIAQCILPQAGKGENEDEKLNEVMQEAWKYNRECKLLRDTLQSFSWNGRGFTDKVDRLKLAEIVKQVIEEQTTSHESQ
Sequence of Serine/threonine-protein kinase 4 (Homo sapiens) (Q13043 whole entry, the tested form may be a part): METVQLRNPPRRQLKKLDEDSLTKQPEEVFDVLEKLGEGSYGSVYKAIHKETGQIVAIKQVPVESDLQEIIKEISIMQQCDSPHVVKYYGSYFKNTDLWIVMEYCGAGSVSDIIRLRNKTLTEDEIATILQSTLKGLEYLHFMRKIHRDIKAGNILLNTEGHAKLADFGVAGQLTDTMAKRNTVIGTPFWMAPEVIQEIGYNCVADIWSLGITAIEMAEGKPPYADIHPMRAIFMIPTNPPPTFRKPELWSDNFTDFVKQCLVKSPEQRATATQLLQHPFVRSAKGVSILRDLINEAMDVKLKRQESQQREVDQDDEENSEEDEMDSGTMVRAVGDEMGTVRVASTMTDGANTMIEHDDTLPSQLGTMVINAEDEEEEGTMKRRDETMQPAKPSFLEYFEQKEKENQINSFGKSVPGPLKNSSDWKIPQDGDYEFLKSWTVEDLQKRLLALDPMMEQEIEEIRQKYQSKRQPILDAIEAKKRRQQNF

Take `COCCN[C@H]1CC[C@H](Nc2cc(-c3csc(NCC4(C#N)CCOCC4)n3)c(Cl)cn2)CC1`: the Activity in test [1] is 90%; in test [2], 100%; in test [3], 93%; in the test listed under Homo sapiens [4], “Dose-dependent effect”; in [5], 99%; in [6], 79%. Besides, the Activity in test [7] was 94%; in test [8], 65%; in [9], 87%; in test [10], 100%; in test [11], 75%; in test [12] it was 77%. The Activity in test [14] was found to be 85%; in test [15], 99%; in test [17], 90%; in test [19], 88%; in [20] it was 89%; in [21], 100%. Also, in test [22], the Activity was 90%. Besides, the IC50 in test [13] is more than 10 µM. Further, the result in the test listed under Homo sapiens [16] was inactive. For the same compound, the EC50 in test [18] is less than 100 nM. In addition, the inhibition entry in [18] was “Dose-dependent effect”.

For the origin of these results see ChEMBL document CHEMBL4261600 (Eur J Med Chem, 2018).
